Assay outcomes (PubChem BioAssay)
IDH1 mut inh = blocks human IDH1 R132H reductase activity | inhibition, % at 10 µM | diaphorase/resazurin fluorescence, 60 min | O75874 | 70,000 compounds, 0.18% hits; in the data active = inhibition above about 34%;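 also: 0% = DMSO and 100% = no enzyme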
Target sequence (O75874 whole entry R132H): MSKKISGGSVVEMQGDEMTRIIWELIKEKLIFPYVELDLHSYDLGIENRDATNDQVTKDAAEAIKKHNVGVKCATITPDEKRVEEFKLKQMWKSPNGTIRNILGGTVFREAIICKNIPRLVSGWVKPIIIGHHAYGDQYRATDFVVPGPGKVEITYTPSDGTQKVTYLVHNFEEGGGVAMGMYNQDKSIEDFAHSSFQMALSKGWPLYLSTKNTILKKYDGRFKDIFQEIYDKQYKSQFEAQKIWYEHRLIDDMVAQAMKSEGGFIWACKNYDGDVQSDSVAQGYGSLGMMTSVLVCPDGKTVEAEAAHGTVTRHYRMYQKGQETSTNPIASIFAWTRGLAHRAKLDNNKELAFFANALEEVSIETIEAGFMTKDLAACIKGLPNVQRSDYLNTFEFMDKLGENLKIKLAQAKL
Tcruzi prolif = T. cruzi proliferation inhibition. AID 624255. T. cruzi beta-gal in NIH3T3, GalScreen luminescence, 90 h. 77,000 compounds, 5.9% hits. inhibition, % at 8.34 µM;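 active = mean inhibition above about 93%, with at least 55% of replicates each passing it, limit read from the data, passing the limit was not always enough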
GASC1 inh = blocks human GASC-1 (KDM4C) demethylase activity; Q9H3R0; GST-KDM4C 2-372, H3K9me3 peptide, LANCE TR-FRET; inhibition, % at 12.5 µM; 96,000 compounds, 0.15% hits;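 active = mean replicate inhibition above about 25%, with at least 55% of replicates also reaching it, limit read from the data, passing the limit was not always enough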
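Compound: one test concentration per compound; Material: GST-GASC-1 enzyme fragment 2-372; Amount: GASC-1 enzyme at 10 nM final in reaction; Also added: H3K9me3 peptide substrate, Fe(II), 2-oxoglutarate; Technique: LANCE TR-FRET; Times: 30 min demethylation and 1 h detection at room temperature.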
* marks the source's active call; other numbers are inactive results; ? = inconclusive; . = not tested or not shown; ! = not confirmed by another sample. Many of the other results were omitted from the sample, so hits are more common in it than they were.

SMILES | IDH1 mut inh | Tcruzi prolif | GASC1 inh
CCCC#Cc1cnc2c(c1)C(=O)N([C@@H](C)CO)C[C@@H](C)[C@@H](CN(C)Cc1ccc(F)cc1)O2 | 0 | 72 | 0
CO[C@H]1CN(C)C(=O)c2ccc(NC(=O)Nc3cccc(Cl)c3)cc2OC[C@H](C)NC[C@@H]1C | 0 | -31 | -2
COC(=O)c1cc(NC(=O)COc2c(C)cc(C)cc2Cl)cc(C(=O)OC)c1 | 0 | . | .
CN1C[C@@H](O)COC[C@H]2O[C@@H](CC(=O)N3CCN(c4ccccc4)CC3)CC[C@@H]21 | . | 21 | -1
COc1ccc2c3c([nH]c2c1)[C@@H](CO)N(C(=O)c1ccncc1)CC31CCN(C(=O)Nc2cccc(F)c2)CC1 | . | . | -1
C[C@H](CO)N1C[C@H](C)[C@@H](CN(C)C(=O)Nc2ccc(C(F)(F)F)cc2)OCCCC[C@H](C)Oc2ccc(NC(=O)Nc3ccc4c(c3)OCO4)cc2C1=O | . | 119* | -4
O=C(O)C[C@@H]1C[C@@H]2c3cc(NC(=O)CC4CC4)ccc3O[C@@H]2[C@@H](CO)O1 | 60* | -6 | 38*
C[C@@H]1CN([C@H](C)CO)C(=O)c2cc(-c3cncnc3)cnc2O[C@H]1CN(C)C(=O)Cc1ccccc1 | -5 | . | -1
O=C(CSc1nnc(-c2ccncc2)n1-c1ccccc1)Nc1ccc(Br)cc1C(F)(F)F | 0 | . | .
C[C@@H]1CN([C@@H](C)CO)C(=O)c2cc(C#Cc3ccccc3)cnc2O[C@H]1CN(C)CC1CCOCC1 | 25 | 1 | 35*
C[C@H](CO)N1C[C@H](C)[C@@H](CN(C)C(=O)c2cccnc2)Oc2cc(C#CC3CC3)ccc2S1(=O)=O | 42* | 21 | 16
C[C@@H]1CCCCO[C@@H](CN(C)S(=O)(=O)c2ccc(F)cc2)[C@@H](C)CN([C@@H](C)CO)C(=O)c2cc(NS(=O)(=O)c3ccc(F)cc3)ccc2O1 | 1 | 72 | -1
O=C(CN1CCOCC1)NCC[C@H]1CC[C@H](NC(=O)c2ccc3c(c2)OCO3)[C@H](CO)O1 | 61* | 0 | 50*
COc1ccccc1C#Cc1cnc2c(c1)C(=O)N([C@@H](C)CO)C[C@H](C)[C@H](CN(C)C)O2 | -1 | 75 | 29*
O=C(Nc1ccc(Cl)cc1)N[C@H]1CC[C@H](CCNC(=O)c2ccccc2F)O[C@H]1CO | 43* | -53 | 40*
C[C@@H]1CN([C@@H](C)CO)C(=O)c2cccc(NC(=O)NC3CCCCC3)c2O[C@@H]1CN(C)Cc1ccc(Oc2ccccc2)cc1 | . | 74 | 0
O=C(C[C@H]1CC[C@@H]2[C@H](COC[C@@H](O)CN2Cc2cccc(C(F)(F)F)c2)O1)NCc1ccccc1 | . | 16 | 2
Cc1ccc(S(=O)(=O)N(C)C[C@@H]2OCCCC[C@H](C)Oc3ccc(NS(=O)(=O)c4ccc(F)cc4)cc3C(=O)N([C@@H](C)CO)C[C@H]2C)cc1 | 0 | 93 | 0
CO[C@@H]1CN(C)C(=O)c2ccc(NC(=O)c3ccno3)cc2OC[C@H](C)NC[C@H]1C | . | . | 0
Cc1noc(C)c1S(=O)(=O)Nc1ccc2c(c1)C(=O)N([C@@H](C)CO)C[C@@H](C)[C@H](CN(C)Cc1ccc(C(=O)O)cc1)OCCCC[C@@H](C)O2 | 1 | 20 | 2
C[C@@H]1CN([C@@H](C)CO)S(=O)(=O)c2ccc(C#CC3(O)CCCC3)cc2O[C@@H]1CN(C)C(=O)Cc1ccncc1 | . | . | 2
Cc1n[nH]c(C)c1C(=O)CC1(O)C(=O)Nc2ccc(Br)cc21 (stereo not given) | 0 | . | .
C[C@H](CO)N1C[C@H](C)[C@H](CN(C)C(=O)Nc2ccc(F)cc2)Oc2ncc(-c3cccc(C(F)(F)F)c3)cc2C1=O | 3 | 109* | -2
C[C@H]1CN([C@@H](C)CO)C(=O)c2cc(C#Cc3ccncc3)cnc2O[C@@H]1CN(C)Cc1ccncc1 | 37* | 68 | 1
C[C@@H]1CN([C@@H](C)CO)C(=O)Cc2cc(NC(=O)Cn3cnnn3)ccc2O[C@H]1CN(C)Cc1ccc(C(F)(F)F)cc1 | 74* | 66 | ?
O=C(C1CC1)N1CC[C@@H]2[C@@H](CO)Nc3ccc(-c4ccc(F)cc4)cc3[C@@H]21 | . | 84 | 1
C[C@@H]1CCCCO[C@H](CN(C)Cc2ccncc2)[C@H](C)CN([C@H](C)CO)C(=O)c2cc(NS(=O)(=O)c3cccs3)ccc2O1 | 9 | 33 | 1
COCCNC(=O)C[C@H]1C[C@@H]2c3cc(N(C)C)ccc3O[C@@H]2[C@@H](CO)O1 | -13 | . | 46*
